According to ChEMBL document CHEMBL1147877, “Synthesis of novel triheterocyclic thiazoles as anti-inflammatory and analgesic agents” (2007):

Columns and labels:
[1] = system: Mus musculus; experiment: Acute toxicity in Albino mouse at 100 mg/kg after 24 hrs; assay type: functional, organism-based; set-up: dose 100 mg/kg
Procedure, shortened: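 Albino mice (20–25 g), fasted overnight, dosed across 1000–100 mg/kg body weight and watched for 24 h for signs of acute toxicity, e.g. raised or lowered motor activity, tremors, convulsion, sedation, lacrimation.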

[2] = system: Mus musculus; experiment: Analgesic activity in Albino mouse assessed as inhibition of acetic acid-induced writhing responses at 100 mg/kg, po; set-up: scale not given: the % may be the effect or the level left
[3] = system: Rattus norvegicus; experiment: Antiinflammatory activity in rat assessed as inhibition of formalin-induced paw oedema at 100 mg/kg, ip after 1 hr; assay type: functional; conditions: route intraperitoneal
Procedure, shortened: (§1)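 Albino rats of either sex, six per group, with plain 2% CMC as control. Formalin injected into the paw to induce oedema. Paw volume measured by plethysmograph (mercury displacement) immediately after injection (0 h), then at 0.5, 1, 2, 4, 8, 12 and 24 h. Results given as % inhibition of inflammation. P < 0.05 taken as significant.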

[4] = system: Rattus norvegicus; experiment: Antiinflammatory activity in rat assessed as inhibition of formalin-induced paw oedema at 100 mg/kg, ip after 4 hrs; assay type: functional; conditions: route intraperitoneal; procedure, shortened: as §1
[5] = system: Rattus norvegicus; experiment: Antiinflammatory activity in rat assessed as inhibition of formalin-induced paw oedema at 100 mg/kg, ip after 0.5 hrs; assay type: functional; conditions: route intraperitoneal; procedure, shortened: as §1
[6] = system: Rattus norvegicus; experiment: Antiinflammatory activity in rat assessed as inhibition of formalin-induced paw oedema at 100 mg/kg, ip after 2 hrs; assay type: functional; conditions: route intraperitoneal; procedure, shortened: as §1
[7] = system: Rattus norvegicus; experiment: Antiinflammatory activity in rat assessed as inhibition of formalin-induced paw oedema at 100 mg/kg, ip; assay type: functional; conditions: route intraperitoneal; procedure, shortened: as §1
[8] = system: Rattus norvegicus; experiment: Antiinflammatory activity in rat assessed as inhibition of formalin-induced paw oedema at 100 mg/kg, ip after 12 hrs; assay type: functional; conditions: route intraperitoneal; procedure, shortened: as §1
[9] = system: Rattus norvegicus; experiment: Antiinflammatory activity in rat assessed as inhibition of formalin-induced paw oedema at 100 mg/kg, ip after 24 hrs; assay type: functional; conditions: route intraperitoneal; procedure, shortened: as §1
[10] = system: Rattus norvegicus; experiment: Antiinflammatory activity in rat assessed as inhibition of formalin-induced paw oedema at 100 mg/kg, ip after 8 hrs; assay type: functional; conditions: route intraperitoneal; procedure, shortened: as §1

Q: For `O=c1cc(CNc2nc(-c3cc4ccccc4oc3=O)cs2)c2ccc(Cl)cc2[nH]1`, which Activity [1] is on record?
A: The Activity was “Not toxic”.

Q: How did the Activity [1] turn out when `O=c1cc(CNc2nc(-c3cc4cc(Br)ccc4oc3=O)cs2)c2cc(Cl)ccc2[nH]1` was run?
A: Its Activity is “Not toxic”.

Q: What about the Activity [2] of the same compound?
A: The Activity was 88.89%.

Q: What about the inhibition in vivo at 100 mg/kg [3] of the same compound?
A: The inhibition in vivo at 100 mg/kg was 4.42%.

Q: And the inhibition in vivo at 100 mg/kg [4]?
A: The inhibition in vivo at 100 mg/kg was 19.8%.

Q: And the inhibition in vivo at 100 mg/kg [5]?
A: The inhibition in vivo at 100 mg/kg was 4.11%.

Q: What about the inhibition in vivo at 100 mg/kg [6] of the same compound?
A: Its inhibition in vivo at 100 mg/kg is 5.26%.

Q: What about the inhibition in vivo at 100 mg/kg [7] of the same compound?
A: The inhibition in vivo at 100 mg/kg was 3.03%.

Q: And the inhibition in vivo at 100 mg/kg [8]?
A: Its inhibition in vivo at 100 mg/kg is 15.6%.

Q: What about the inhibition in vivo at 100 mg/kg [9] of the same compound?
A: The inhibition in vivo at 100 mg/kg was 9.08%.

Q: What about the inhibition in vivo at 100 mg/kg [10] of the same compound?
A: Its inhibition in vivo at 100 mg/kg is 28.6%.

Q: Which Activity [1] does the source give for `Cc1cccc2c(CNc3nc(-c4cc5cc(Br)cc(Br)c5oc4=O)cs3)cc(=O)[nH]c12` here?
A: Its Activity is “Not toxic”.

Q: What about the Activity [2] of the same compound?
A: Its Activity is 62.73%.

Q: What about the inhibition in vivo at 100 mg/kg [3] of the same compound?
A: Its inhibition in vivo at 100 mg/kg is 11.3%.

Q: What about the inhibition in vivo at 100 mg/kg [4] of the same compound?
A: Its inhibition in vivo at 100 mg/kg is 22.7%.

Q: What about the inhibition in vivo at 100 mg/kg [5] of the same compound?
A: Its inhibition in vivo at 100 mg/kg is 3.65%.

Q: And the inhibition in vivo at 100 mg/kg [6]?
A: The inhibition in vivo at 100 mg/kg was 16.3%.

Q: And the inhibition in vivo at 100 mg/kg [7]?
A: The inhibition in vivo at 100 mg/kg was 2.65%.

Q: What about the inhibition in vivo at 100 mg/kg [8] of the same compound?
A: Its inhibition in vivo at 100 mg/kg is 16.7%.

Q: What about the inhibition in vivo at 100 mg/kg [9] of the same compound?
A: Its inhibition in vivo at 100 mg/kg is 9.78%.

Q: What about the inhibition in vivo at 100 mg/kg [10] of the same compound?
A: Its inhibition in vivo at 100 mg/kg is 33.7%.

Q: Which results are given for `CC(=O)Oc1ccccc1C(=O)O` [ASPIRIN]?
A: Activity [2]: 81.56%; inhibition in vivo at 100 mg/kg [3]: 17.1%; inhibition in vivo at 100 mg/kg [4]: 49.9%; inhibition in vivo at 100 mg/kg [5]: 9.76%; inhibition in vivo at 100 mg/kg [6]: 29.9%; inhibition in vivo at 100 mg/kg [7]: 5.97%; inhibition in vivo at 100 mg/kg [8]: 22.2%; inhibition in vivo at 100 mg/kg [9]: 17.4%; inhibition in vivo at 100 mg/kg [10]: 39.7%

Q: Which Activity [1] does the source give for `Cc1cccc2c(CNc3nc(-c4cc5cc(Br)ccc5oc4=O)cs3)cc(=O)[nH]c12` here?
A: The Activity was “Not toxic”.

Q: And the Activity [2]?
A: The Activity was 35.05%.

Q: What about the inhibition in vivo at 100 mg/kg [3] of the same compound?
A: Its inhibition in vivo at 100 mg/kg is 8.76%.

Q: And the inhibition in vivo at 100 mg/kg [4]?
A: The inhibition in vivo at 100 mg/kg was 14.5%.

Q: What about the inhibition in vivo at 100 mg/kg [5] of the same compound?
A: Its inhibition in vivo at 100 mg/kg is 3.12%.

Q: And the inhibition in vivo at 100 mg/kg [6]?
A: Its inhibition in vivo at 100 mg/kg is 9.19%.

Q: And the inhibition in vivo at 100 mg/kg [7]?
A: Its inhibition in vivo at 100 mg/kg is 1.6%.

Q: What about the inhibition in vivo at 100 mg/kg [8] of the same compound?
A: Its inhibition in vivo at 100 mg/kg is 24.1%.

Q: And the inhibition in vivo at 100 mg/kg [9]?
A: The inhibition in vivo at 100 mg/kg was 16.9%.

Q: What about the inhibition in vivo at 100 mg/kg [10] of the same compound?
A: The inhibition in vivo at 100 mg/kg was 18.5%.

Q: For `O=c1cc(CNc2nc(-c3cc4ccccc4oc3=O)cs2)c2cc(Cl)ccc2[nH]1`, which Activity [1] is on record?
A: Its Activity is “Not toxic”.

Q: Which Activity [1] does the source give for `O=c1cc(CNc2nc(-c3cc4cc(Br)ccc4oc3=O)cs2)c2ccc(Cl)cc2[nH]1` here?
A: Its Activity is “Not toxic”.

Q: What about the Activity [2] of the same compound?
A: The Activity was 64.94%.

Q: What about the inhibition in vivo at 100 mg/kg [3] of the same compound?
A: Its inhibition in vivo at 100 mg/kg is 5.8%.

Q: And the inhibition in vivo at 100 mg/kg [4]?
A: The inhibition in vivo at 100 mg/kg was 13.3%.

Q: And the inhibition in vivo at 100 mg/kg [5]?
A: Its inhibition in vivo at 100 mg/kg is 5.26%.

Q: And the inhibition in vivo at 100 mg/kg [6]?
A: Its inhibition in vivo at 100 mg/kg is 9.09%.

Q: And the inhibition in vivo at 100 mg/kg [7]?
A: The inhibition in vivo at 100 mg/kg was 2.4%.

Q: And the inhibition in vivo at 100 mg/kg [8]?
A: Its inhibition in vivo at 100 mg/kg is 23.2%.

Q: What about the inhibition in vivo at 100 mg/kg [9] of the same compound?
A: Its inhibition in vivo at 100 mg/kg is 18.4%.

Q: And the inhibition in vivo at 100 mg/kg [10]?
A: Its inhibition in vivo at 100 mg/kg is 24.5%.

Q: What does the source list for `O=c1cc(CNc2nc(-c3cc4cc(Br)cc(Br)c4oc3=O)cs2)c2cc(Cl)ccc2[nH]1`?
A: Activity [1]: Not toxic; Activity [2]: 48.7%; inhibition in vivo at 100 mg/kg [3]: 13.8%; inhibition in vivo at 100 mg/kg [4]: 29.8%; inhibition in vivo at 100 mg/kg [5]: 6.75%; inhibition in vivo at 100 mg/kg [6]: 17.8%; inhibition in vivo at 100 mg/kg [7]: 2.85%; inhibition in vivo at 100 mg/kg [8]: 14.4%; inhibition in vivo at 100 mg/kg [9]: 9.35%; inhibition in vivo at 100 mg/kg [10]: 21.9%

Q: How did the Activity [1] turn out when `O=c1cc(CNc2nc(-c3cc4cc(Br)cc(Br)c4oc3=O)cs2)c2ccc(Cl)cc2[nH]1` was run?
A: The Activity was “Not toxic”.

Q: And the Activity [2]?
A: Its Activity is 78.22%.

Q: And the inhibition in vivo at 100 mg/kg [3]?
A: Its inhibition in vivo at 100 mg/kg is 12.6%.

Q: And the inhibition in vivo at 100 mg/kg [4]?
A: Its inhibition in vivo at 100 mg/kg is 34.5%.

Q: And the inhibition in vivo at 100 mg/kg [5]?
A: Its inhibition in vivo at 100 mg/kg is 3.27%.

Q: And the inhibition in vivo at 100 mg/kg [6]?
A: Its inhibition in vivo at 100 mg/kg is 13%.

Q: And the inhibition in vivo at 100 mg/kg [7]?
A: Its inhibition in vivo at 100 mg/kg is 2.89%.

Q: What about the inhibition in vivo at 100 mg/kg [8] of the same compound?
A: The inhibition in vivo at 100 mg/kg was 18.7%.

Q: And the inhibition in vivo at 100 mg/kg [9]?
A: The inhibition in vivo at 100 mg/kg was 10.6%.

Q: And the inhibition in vivo at 100 mg/kg [10]?
A: The inhibition in vivo at 100 mg/kg was 41.5%.

Q: How did the Activity [1] turn out when `Cc1cccc2c(CNc3nc(-c4cc5ccccc5oc4=O)cs3)cc(=O)[nH]c12` was run?
A: Its Activity is “Not toxic”.
